Screens from PubChem.
Shown are actives, neighbours in structure and some others; about 2.6% of the full set was active somewhere.
PolyA inh: polyadenylation inhibitors in yeast reporter cells, primary screen, luminescence, S. cerevisiae; S. cerevisiae SKY197-pL101 polyadenylation reporter, beta-gal luminescence; efflux-impaired pdr1/pdr3 knockout yeast; score 100 = 6 SD above DMSO; activity score, % at 12 µM; 300,000 compounds, 0.02% hits;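 active = lowest replicate activity score at least 50, where 100 means six control SD above control mean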;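 also: yeast exposed to compound for 9 h at 30 °C; higher score means more reporter readthrough which indicates perturbed polyadenylation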
proCasp3 act: activators of human procaspase-3 D3A mutant, primary screen, biochemical, absorbance, PC-3 D3A mutant, single concentration; recombinant procaspase-3 D3A, Ac-DEVD-pNA absorbance 405 nm; Caspase-3 (Homo sapiens), P42574; activation, % at 8.5 µM; AID 463141, 2010; 330,000 compounds, 0.11% hits;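 active = activation above the mean of all tested compounds plus 3 SD, cut at about 21% in these data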;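 also: 0% = DMSO alone and 100% = DMSO wells spiked with extra 5 µM PC-3 D3A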
Target sequence (P42574 whole entry D9A/D28A/D175A): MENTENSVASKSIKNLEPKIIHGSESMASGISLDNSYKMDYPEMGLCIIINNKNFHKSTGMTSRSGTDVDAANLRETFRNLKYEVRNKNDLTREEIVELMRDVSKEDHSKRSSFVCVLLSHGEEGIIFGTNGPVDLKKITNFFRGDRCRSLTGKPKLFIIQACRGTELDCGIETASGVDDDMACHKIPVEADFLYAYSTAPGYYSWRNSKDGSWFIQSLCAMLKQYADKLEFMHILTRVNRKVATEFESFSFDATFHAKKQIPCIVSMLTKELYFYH
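Test system: Procaspase-3 D3A mutant; medium: Zinc-free HEPES/NaCl buffer with 0.01% Triton X-100 at pH 7.4; reagent: DEVD-pNA substrate; doses: one concentration, 8.5 µM nominal, 0.8% DMSO; times: 1 h preincubation plus 2 h reaction at 25 °C; signal: Epi-absorbance at 405 nm of released p-nitroaniline, 0 and 120 min; replicates: singlicate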
AHR act: AHR activators, primary screen, cell-based, luminescence, luciferase reporter, human | Aryl hydrocarbon receptor (Homo sapiens), P35869 | AHR-responsive luciferase reporter cells | activation, % at 5 µM | 320,000 compounds, 2.5% hits | AID 2796, 2010; in the data active = activation above about 47%;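 also: 0% = vehicle wells and 100% = reference agonist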
procasp7 counter: procaspase-7 activators, primary screen, counter-screen for procaspase-3 activator project, biochemical, absorbance, HTS, human | Caspase-7 (Homo sapiens), P55210 | recombinant procaspase-7, Ac-DEVD-pNA absorbance 405 nm; D23A/D198A/D206A triple mutant, cannot self-cleave; scale: DMSO 0, 5 µM enzyme 100 | activation, % at 8.5 µM | 330,000 compounds, 0.093% hits;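 active = percent activation above the screen-wide mean plus 3 SD, cut at about 25% in these data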
Target sequence (P55210 whole entry D23A/D198A/D206A): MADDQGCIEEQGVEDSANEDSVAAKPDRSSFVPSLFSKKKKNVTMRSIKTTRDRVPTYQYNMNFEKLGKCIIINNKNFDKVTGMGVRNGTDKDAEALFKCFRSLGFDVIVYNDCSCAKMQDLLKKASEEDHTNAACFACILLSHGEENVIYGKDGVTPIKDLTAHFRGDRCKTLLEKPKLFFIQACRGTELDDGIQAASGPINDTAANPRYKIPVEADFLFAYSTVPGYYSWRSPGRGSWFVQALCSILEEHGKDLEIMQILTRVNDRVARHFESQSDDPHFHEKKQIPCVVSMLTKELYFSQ
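buffer or medium = Zinc-free HEPES/NaCl buffer, pH 7.4 | material = Procaspase-7 triple mutant (PC-7 D3A) | input = 2 µM procaspase-7 mutant as dispensed | signal = Epi-absorbance of released pNA at 405 nm, two timepoints | timing = 1 h preincubation, 2 h reaction | replicates = singlicate compound testing | evaluation = % activation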
* = called active by the depositor.

For CCCCn1c(SCC(=O)NCCOC)nc2ccc(N3CCOCC3)cc2c1=O the results were PolyA inh 1, proCasp3 act -4, AHR act 25 and procasp7 counter 11.
CCCCNC(=O)Nc1ccc(Br)cn1 was read as PolyA inh 3, proCasp3 act -1, AHR act 52* and procasp7 counter 5.
COc1ccc(-c2[nH]ncc2CN2CCC(C(=O)c3ccc(F)cc3)CC2)cc1 was read as PolyA inh -9, proCasp3 act -6, AHR act -1 and procasp7 counter -12.
CN1CCN(c2ccc(C(=O)c3cn(-c4ccc(F)c(Cl)c4)nn3)cc2)CC1 was read as PolyA inh 8, proCasp3 act -2, AHR act 4 and procasp7 counter -6.
For COc1ccc(Nc2nc(-c3cccs3)cs2)c(OC)c1 the results were PolyA inh -2, proCasp3 act 0, AHR act 109* and procasp7 counter -7.
Screening Nc1c(C(=O)c2cccs2)oc2ccccc12 returned PolyA inh -12, proCasp3 act -23, AHR act 49* and procasp7 counter -14.
Screening COc1ccccc1NC(=O)C1=C(C)NC(=O)NC1c1ccccc1[N+](=O)[O-] (stereo not drawn) returned PolyA inh 14, proCasp3 act 1, AHR act 71* and procasp7 counter -3.
COc1ccc(-c2cn3ccccc3n2)cc1 was read as PolyA inh 7, proCasp3 act 3, AHR act 1 and procasp7 counter 2.
For CCN(CC)C(=O)c1ccc2c(c1[N+](=O)[O-])C(=O)c1ccccc1C2=O the results were PolyA inh -35, proCasp3 act -2, AHR act 78* and procasp7 counter -4.
`O=C(NC(=S)Nc1cc([N+](=O)[O-])ccc1O)c1ccc2c(c1)OCO2` gave PolyA inh -7, proCasp3 act -10, AHR act 71* and procasp7 counter -14.
NC(=O)N1N=C2/C(=C/c3ccccc3)CCCC2C1c1ccccc1 (stereo not drawn) was read as PolyA inh -12, proCasp3 act 6, AHR act 59* and procasp7 counter 2.
Screening COc1ccc(N/C(N)=N/c2nc(CSc3nnc(C)s3)cc(=O)[nH]2)cc1 returned PolyA inh -2, proCasp3 act 1, AHR act 11 and procasp7 counter 4.
Cn1c(SCC(=O)NCC2CCCO2)ncc(C(=O)Nc2ccc(F)cc2)c1=O (stereo not drawn) was read as PolyA inh -11, proCasp3 act 7, AHR act 51* and procasp7 counter 16.
`CN1c2ccsc2/C(=N/NC(=O)c2c(F)cccc2F)CS1(=O)=O` gave PolyA inh 11, proCasp3 act -1, AHR act 3 and procasp7 counter 8.
Screening CC(=O)c1cc2c(cc1NC(=O)Nc1cccc(Cl)c1)OCCO2 returned PolyA inh 8, proCasp3 act 3, AHR act 58* and procasp7 counter -3.
CC(/C=N/n1c(-c2cc(C)[nH]n2)n[nH]c1=S)=C\c1ccccc1 was read as PolyA inh 2, proCasp3 act -10, AHR act 78* and procasp7 counter -19.
O=C(Nc1cc(Cl)ccc1-n1cncn1)c1ccc([N+](=O)[O-])s1 was read as PolyA inh -4, proCasp3 act 3, AHR act 68* and procasp7 counter 1.
Screening Cc1nn(Cc2ccccc2Cl)c2sc(C(=O)NCCCn3ccnc3)cc12 returned PolyA inh -12, proCasp3 act -6, AHR act 49* and procasp7 counter 7.
CC(C)n1nnnc1SCC(=O)Nc1ccc2c(c1)OCO2 was read as PolyA inh 13, proCasp3 act 11, AHR act 56* and procasp7 counter -6.
`Cc1ccccc1OCCSc1nnc(-c2cccnc2)n1N` gave PolyA inh 4, proCasp3 act 7, AHR act 54* and procasp7 counter -3.
`COc1ccc(N2CCN(C(=O)c3ccc(-c4nc5ccccc5s4)o3)CC2)cc1` gave proCasp3 act 1, AHR act 69* and procasp7 counter 3.
`Cc1ccc2oc(-c3cccc(NC(=O)C4CCCO4)c3)nc2c1` (stereo not drawn) gave PolyA inh -15, proCasp3 act 3, AHR act 72* and procasp7 counter -5.
For O=C(N/N=C/c1cccnc1)c1cccc(NC(=O)c2cccc(Br)c2)c1 the results were PolyA inh 5, proCasp3 act 0, AHR act 76* and procasp7 counter 0.
`O=C(c1ccccc1)c1cc2ccccc2oc1=O` gave PolyA inh 2, proCasp3 act -2, AHR act 49* and procasp7 counter 3.
Screening Nc1c(C(=O)OCC(=O)Nc2cccc([N+](=O)[O-])c2)[nH]c(=O)[nH]c1=O returned proCasp3 act 1, AHR act 1 and procasp7 counter -8.
Screening Cc1ccc(Cn2c(=S)[nH]c3ccc(N4CCOCC4)cc3c2=O)o1 returned PolyA inh -6, proCasp3 act -17, AHR act 0 and procasp7 counter -24.
`Cc1ccc2[nH]c(=O)c(-c3nc4ccccn4c3NCc3ccco3)cc2c1` gave PolyA inh -9, proCasp3 act -2, AHR act 48* and procasp7 counter 2.
`O=C(Nc1nccs1)c1ccc(-c2ccc(Cl)cc2Cl)o1` gave PolyA inh 21, proCasp3 act -9, AHR act 4 and procasp7 counter -10.
Screening Cc1c(C(=O)Nc2ccncc2)oc2ccccc12 returned PolyA inh 13, proCasp3 act 1, AHR act 25 and procasp7 counter 3.
COC(C)(C)[C@@H](O)COc1c2ccoc2cc2oc(=O)ccc12 was read as proCasp3 act 10, AHR act 14 and procasp7 counter -2.
`CCN(CC(=O)Nc1ccc2c(c1)OCCO2)C(=O)c1ccc(S(=O)(=O)N(C)C)cc1` gave PolyA inh 2, proCasp3 act -3, AHR act 3 and procasp7 counter 7.
For CC(Cc1ccccc1)C(=O)Nc1ccc(Br)cc1 (stereo not drawn) the results were PolyA inh -26, proCasp3 act 9, AHR act 2 and procasp7 counter 11.
O=C(Nc1ccc(Cl)cc1)Nc1nc(-c2sccc2Br)cs1 was read as PolyA inh -5, proCasp3 act 8, AHR act 62* and procasp7 counter 9.
For Cc1c(C(=O)Nc2ccc(F)cc2)c2ccccn2c1CCc1ccncc1 the results were PolyA inh -2, proCasp3 act 2, AHR act 90* and procasp7 counter 10.
For CCS(=O)(=O)c1ncc(Cl)c(C(=O)Nc2ccccc2OC)n1 the results were PolyA inh -14, proCasp3 act -2, AHR act 35 and procasp7 counter 1.
`CC1CCCC(C)N1CC(O)Cn1c2ccccc2c2ccccc21` (stereo not drawn) gave PolyA inh -2, proCasp3 act 8, AHR act 3 and procasp7 counter 5.
